From ChEMBL document CHEMBL1123589, “Phenylpiperazine-based radiopharmaceuticals for brain imaging. 3. Synthesis and evaluation of radioiodinated 1-alkyl-4-phenylpiperazines” (J Med Chem, 1987)

Legend:
Conditions in all cases: in vivo
Rattus norvegicus [1] = assay: The biodistribution of the [125I]-labeled compound in rats after intravenous injection was evaluated in brain at 4.00 hrs (ID.kg/g); type: ADME, organism-based
Summary of the method: (§1)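 Male Sprague-Dawley rats (250–300 g) under ether anesthesia were given an iv injection of no-carrier-added 125I-labelled agent (10–15 μCi in 0.1 mL saline). The agent was iodinated with chloramine-T in acetate buffer and purified by C-18 HPLC. Groups of N = 3 were killed at 0.25, 1 and 4 h. Blood and tissues were weighed and γ-counted. Values are % ID·kg/g, mean (range).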

Rattus norvegicus [2] = assay: The biodistribution of the [125I]-labeled compound in rats after intravenous injection was evaluated in fat at 0.25 hr; value ranges from 0.07-0.09 (ID.kg/g); type: ADME, organism-based, Adipose tissue; summary of the method: as §1
Rattus norvegicus [3] = assay: The biodistribution of the [125I]-labeled compound in rats after intravenous injection was evaluated in heart at 4.00 hrs; value ranges from 0.12-0.14 (ID.kg/g); type: ADME, organism-based
Summary of the method: (§2)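 Male Sprague-Dawley rats (250–300 g), under ether anesthesia, given 10–15 μCi of the NCA ¹²⁵I-labeled agent iv in 0.1 mL saline. Groups of N = 3 were killed at 0.25, 1 or 4 h. Blood and tissues were removed, weighed and counted in a γ-well scintillation counter. Values are mean % ID·kg/g (range).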

Rattus norvegicus [4] = assay: The biodistribution of the [125I]-labeled compound in rats after intravenous injection was evaluated in muscle at 4.00 hrs (ID.kg/g); type: ADME, organism-based, Muscle tissue
Summary of the method: (§3)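 Male Sprague-Dawley rats (250–300 g) under ether anesthesia given iv 0.1 mL saline containing 10–15 μCi of NCA ¹²⁵I-labeled agent (chloramine-T iodination, HPLC-purified). Groups of 3 killed at 0.25, 1 and 4 h. Blood and tissues excised, weighed and γ-counted. Values are mean (range) of % injected dose × body mass (kg) per gram of tissue.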

Rattus norvegicus [5] = assay: The biodistribution of the [125I]-labeled compound in rats after intravenous injection was evaluated in brain at 0.25 hrs; value ranges from 0.19-0.26 (ID.kg/g); type: ADME, organism-based
Rattus norvegicus [6] = assay: The biodistribution of the [125I]-labeled compound in rats after intravenous injection was evaluated in thyroid at 0.25 hrs (ID.kg/g); type: ADME, organism-based, Thyroid gland; summary of the method: as §3
Rattus norvegicus [7] = assay: The biodistribution of the [125I]-labeled compound in rats after intravenous injection was evaluated in liver at 4.00 hrs; value ranges from 0.19-0.21 (ID.kg/g); type: ADME, organism-based; summary of the method: as §2
Rattus norvegicus [8] = assay: The biodistribution of the [125I]-labeled compound in rats after intravenous injection was evaluated in blood at 0.25 hrs (ID.kg/g); type: ADME, organism-based; summary of the method: as §1
Rattus norvegicus [9] = assay: The biodistribution of the [125I]-labeled compound in rats after intravenous injection was evaluated in muscle at 0.25 hrs; value ranges from 0.06-0.07 (ID.kg/g); type: ADME, organism-based, Muscle tissue; summary of the method: as §3
Rattus norvegicus [10] = assay: The biodistribution of the [125I]-labeled compound in rats after intravenous injection was evaluated in heart at 0.25 hrs; value ranges from 0.10-0.11 (ID.kg/g); type: ADME, organism-based; summary of the method: as §1
Rattus norvegicus [11] = assay: The biodistribution of the [125I]-labeled compound in rats after intravenous injection was evaluated in liver at 1.00 hrs; value ranges from 0.27-0.47 (ID.kg/g); type: ADME, organism-based; summary of the method: as §2
Rattus norvegicus [12] = assay: The biodistribution of the [125I]-labeled compound in rats after intravenous injection was evaluated in adrenal at 1.00 hrs; value ranges from 0.12-0.19 (ID.kg/g); type: ADME, organism-based; summary of the method: as §1
Rattus norvegicus [13] = assay: The biodistribution of the [125I]-labeled compound in rats after intravenous injection was evaluated in fat at 4.00 hrs; value ranges from 0.06-0.07 (ID.kg/g); type: ADME, organism-based, Adipose tissue; summary of the method: as §1
Rattus norvegicus [14] = assay: The biodistribution of the [125I]-labeled compound in rats after intravenous injection was evaluated in lung at 4.00 hrs (ID.kg/g); type: ADME, organism-based; summary of the method: as §2
Rattus norvegicus [15] = assay: The biodistribution of the [125I]-labeled compound in rats after intravenous injection was evaluated in kidney at 1.00 hrs; value ranges from 0.28-0.33 (ID.kg/g); type: ADME, organism-based; summary of the method: as §2
Rattus norvegicus [16] = assay: The biodistribution of the [125I]-labeled compound in rats after intravenous injection was evaluated in blood at 1.00 hrs (ID.kg/g); type: ADME, organism-based; summary of the method: as §1
Rattus norvegicus [17] = assay: The biodistribution of the [125I]-labeled compound in rats after intravenous injection was evaluated in muscle at 1.00 hrs; value ranges from 0.03-0.05 (ID.kg/g); type: ADME, organism-based, Muscle tissue; summary of the method: as §3
Rattus norvegicus [18] = assay: The biodistribution of the [125I]-labeled compound in rats after intravenous injection was evaluated in lung at 0.25 hrs (ID.kg/g); type: ADME, organism-based; summary of the method: as §2
Rattus norvegicus [19] = assay: The biodistribution of the [125I]-labeled compound in rats after intravenous injection was evaluated in brain at 1.00 hrs; (ID.kg/g); type: ADME, organism-based; summary of the method: as §1
Rattus norvegicus [20] = assay: The biodistribution of the [125I]-labeled compound in rats after intravenous injection was evaluated in blood at 4.00 hrs (ID.kg/g); type: ADME, organism-based; summary of the method: as §1
Rattus norvegicus [21] = assay: The biodistribution of the [125I]-labeled compound in rats after intravenous injection was evaluated in kidney at 4.00 hrs; value ranges from 0.14-0.21 (ID.kg/g); type: ADME, organism-based; summary of the method: as §2
Rattus norvegicus [22] = assay: The biodistribution of the [125I]-labeled compound in rats after intravenous injection was evaluated in lung at 1.00 hrs (ID.kg/g); type: ADME, organism-based; summary of the method: as §2
Rattus norvegicus [23] = assay: The biodistribution of the [125I]-labeled compound in rats after intravenous injection was evaluated in kidney at 0.25 hr; value ranges from 0.31-0.38 (ID.kg/g); type: ADME, organism-based; summary of the method: as §2
Rattus norvegicus [24] = assay: The biodistribution of the [125I]-labeled compound in rats after intravenous injection was evaluated in heart at 1.00 hrs; value ranges from 0.11-0.13 (ID.kg/g); type: ADME, organism-based; summary of the method: as §1
Rattus norvegicus [25] = assay: The biodistribution of the [125I]-labeled compound in rats after intravenous injection was evaluated in fat at 1.00 hrs; value ranges from 0.08-0.12 (ID.kg/g); type: ADME, organism-based, Adipose tissue; summary of the method: as §1
Rattus norvegicus [26] = assay: The biodistribution of the [125I]-labeled compound in rats after intravenous injection was evaluated in thyroid at 1.00 hrs value ranges from 2.04-2.76( ID.kg/g); type: ADME, organism-based, Thyroid gland; summary of the method: as §3
Rattus norvegicus [27] = assay: The biodistribution of the [125I]-labeled compound in rats after intravenous injection was evaluated in adrenal at 0.25 hrs; value ranges from 0.22-0.37 (ID.kg/g); type: ADME, organism-based; summary of the method: as §1
Rattus norvegicus [28] = assay: The biodistribution of the [125I]-labeled compound in rats after intravenous injection was evaluated in liver at 0.25 hr; value ranges from 0.24-0.40 (ID.kg/g); type: ADME, organism-based; summary of the method: as §2
Rattus norvegicus [29] = assay: The biodistribution of the [125I]-labeled compound in rats after intravenous injection was evaluated in adrenal at 4.00 hrs; value ranges from 0.11-0.13 (ID.kg/g); type: ADME, organism-based; summary of the method: as §1
Rattus norvegicus [30] = assay: The biodistribution of the [125I]-labeled compound in rats after intravenous injection was evaluated in thyroid at 4.00 hrs; value ranges from 2.48-3.53 (ID.kg/g); type: ADME, organism-based, Thyroid gland; summary of the method: as §3

With CN1CCN(c2ccc(I)cc2)CC1 the Biodistribution (Rattus norvegicus [1]) was 0.05%, the Biodistribution (Rattus norvegicus [2]) was 0.09% and the Biodistribution (Rattus norvegicus [3]) was 0.14%. It also gave a Biodistribution (Rattus norvegicus [4]) of 0.02 %ID·kg/g, a Biodistribution (Rattus norvegicus [5]) of 0.26% and a Biodistribution (Rattus norvegicus [6]) of 0.96%. It also gave a Biodistribution (Rattus norvegicus [7]) of 0.21%, a Biodistribution (Rattus norvegicus [8]) of 0.04 % ID·kg/g and a Biodistribution (Rattus norvegicus [9]) of 0.07%. The Biodistribution (Rattus norvegicus [10]) was 0.11%, the Biodistribution (Rattus norvegicus [11]) was 47% and the Biodistribution (Rattus norvegicus [12]) was 0.19%. For the same molecule, the Biodistribution (Rattus norvegicus [13]) was 0.07%, the Biodistribution (Rattus norvegicus [14]) was 0.09% and the Biodistribution (Rattus norvegicus [15]) was 0.33%. It also gave a Biodistribution (Rattus norvegicus [16]) of 0.04%, a Biodistribution (Rattus norvegicus [17]) of 0.05% and a Biodistribution (Rattus norvegicus [18]) of 0.22%. It also gave a Biodistribution (Rattus norvegicus [19]) of 0.05%, a Biodistribution (Rattus norvegicus [20]) of 0.02 % ID·kg/g and a Biodistribution (Rattus norvegicus [21]) of 0.21%. It also gave a Biodistribution (Rattus norvegicus [22]) of 0.2%, a Biodistribution (Rattus norvegicus [23]) of 0.38% and a Biodistribution (Rattus norvegicus [24]) of 0.13%. For the same molecule, the Biodistribution (Rattus norvegicus [25]) was 0.12%, the Biodistribution (Rattus norvegicus [26]) was 2.76% and the Biodistribution (Rattus norvegicus [27]) was 0.37%. For the same molecule, the Biodistribution (Rattus norvegicus [28]) was 0.4%, the Biodistribution (Rattus norvegicus [29]) was 0.13% and the Biodistribution (Rattus norvegicus [30]) was 3.53%.
